Measurements pooled from the literature.
Each line is one published result; the experiments were not run side by side.
Cell line: HepG2
Read-out: cell growth or viability

SMILES	method	tested at	time	endpoint	value
Cc1nc2ccc(CN(C)c3ccc(C(=O)N[C@@H](CCC(=O)O)C(=O)O)s3)cc2c(=O)[nH]1	MTT		48 h	IC50	1.34 µM
CC(=NNC(=S)Nc1ccccc1)c1ccc(Nc2nnc(-c3ccc(Cl)cc3)c3ccccc23)cc1	MTT	1.25 µM		cell death	50%
COc1ccc(-c2cc(-c3ccc(C)cc3)nc3[nH]c(=O)[nH]c(=O)c23)cc1OC	MTT		48 h	IC50	34.7 µM
O=C(C=Cc1ccccc1)Nc1ccc(Oc2nnc(-c3ccc(Cl)cc3)c3ccccc23)cc1	MTT	1.25 µM	24 h	viability	37.4%
CC(=O)c1nn(-c2ccc(C)cc2)/c(=N/N=C(\C)c2ccc(NC(=O)c3ccccc3)cc2)s1	MTT	0.156 µM		viability	28.5%
COc1ccc(-c2cc(-c3ccc(Br)cc3)c3c(=O)n(C)c(=O)n(C)c3n2)cc1	MTT		48 h	IC50	8.49 µM
CCOC(=O)c1nn(-c2cccc(Cl)c2)/c(=N/N=C(\C)c2ccc(NC(=O)c3ccc(Cl)cc3)cc2)s1	MTT	0.625 µM		viability	2.86%
C=CC(=O)NC1CCN(c2ncc3ncnc(Nc4ccc(Oc5ccc6c(c5)ncn6C)c(C)c4)c3n2)CC1				EC50	0.335 µM
C/C(=N\N=C1/NC(=O)/C(=C\c2ccc(F)cc2)S1)c1ccccn1	SRB	100 µg/mL	48 h	inhibition	57.6%
CC(=NNC(=O)c1cccnc1)c1ccc(Nc2nnc(-c3ccc(Cl)cc3)c3ccccc23)cc1	MTT	0.625 µM	24 h	viability	49.9%
CCOC(=O)c1nn(-c2cccc(Cl)c2)/c(=N/N=C(\C)c2ccc(NC(=O)c3ccccc3)cc2)s1	MTT	0.312 µM		viability	3.54%
CC(=NNC(=O)COc1ccc2c(C)c(Cc3ccccc3)c(=O)oc2c1C)c1ccc(Br)cc1	MTT	6.3 µg/mL		viability	50.6%
CC(=NNC(N)=S)c1ccc(Nc2nnc(-c3ccc(Cl)cc3)c3ccccc23)cc1	MTT	1.25 µM		cell death	92.3%
COc1ccc(-c2cc(-c3ccc(C)cc3)nc3c2c(=O)n(C)c(=O)n3C)cc1OC	MTT		48 h	IC50	32.5 µM
O=C(Nc1ccccc1)Nc1ccc(Oc2nnc(-c3ccc(Cl)cc3)c3ccccc23)cc1	MTT	5 µM		cell death	94.9%
CC(=O)Nc1ccc(/C(C)=N/N=c2\sc(C(C)=O)nn2-c2ccc(C)cc2)cc1	MTT	1.25 µM		viability	99.8%
CC(=NNC(=O)c1ccccc1O)c1ccc(Nc2nnc(-c3ccc(Cl)cc3)c3ccccc23)cc1	MTT	2.5 µM		cell death	62.1%
CN(C)c1cc(NC(=O)Cc2cscn2)c(O)c2c1C[C@H]1C[C@H]3[C@H](N(C)C)C(O)=C(C(N)=O)C(=O)[C@@]3(O)C(O)=C1C2=O	ATP luminescence		72 h	IC50	75.8 µg/mL
COc1ccc(-c2cc(-c3ccc(Cl)cc3)c3c(=O)n(C)c(=O)n(C)c3n2)cc1	MTT		48 h	IC50	17.3 µM
CC(=NNC(=O)c1ccncc1)c1ccc(Nc2nnc(-c3ccc(Cl)cc3)c3ccccc23)cc1	MTT	2.5 µM	24 h	viability	3.92%
CC(=O)c1nn(-c2ccccc2Cl)/c(=N/N=C(\C)c2ccc(NC(=O)c3ccccc3)cc2)s1	MTT	2.5 µM		viability	6.09%
